Source: the M2OR odorant receptor database
Substitutions are numbered along the chain they refer to.

Legend:
Conditions in all cases: stereoisomer not certain
UniProt Q7TR71 = biological target: T1, UniProt Q7TR71
T1 sequence (whole entry): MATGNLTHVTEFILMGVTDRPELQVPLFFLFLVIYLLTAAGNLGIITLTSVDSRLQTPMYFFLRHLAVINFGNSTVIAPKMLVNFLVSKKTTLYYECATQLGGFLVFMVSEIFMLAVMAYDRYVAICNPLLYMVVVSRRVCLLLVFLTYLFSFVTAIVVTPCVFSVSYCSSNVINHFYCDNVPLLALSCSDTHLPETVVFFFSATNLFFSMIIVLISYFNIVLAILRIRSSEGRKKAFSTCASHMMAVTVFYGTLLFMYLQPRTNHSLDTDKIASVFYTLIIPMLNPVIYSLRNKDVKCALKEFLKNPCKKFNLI
In short: (§1)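 Each receptor–molecule pair is labelled responsive or non-responsive (inactive) according to whether the original authors judged the measured signal statistically different from baseline. The data were taken from the main text and supplementary material of published papers and checked for typos and inconsistencies. Assay methods differed by source, with transient luciferase assays in mammalian cell lines being common.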

UniProt Q7TR75 = biological target: UniProt Q7TR75
Sequence of UniProt Q7TR75 (Q7TR75 as listed by the source): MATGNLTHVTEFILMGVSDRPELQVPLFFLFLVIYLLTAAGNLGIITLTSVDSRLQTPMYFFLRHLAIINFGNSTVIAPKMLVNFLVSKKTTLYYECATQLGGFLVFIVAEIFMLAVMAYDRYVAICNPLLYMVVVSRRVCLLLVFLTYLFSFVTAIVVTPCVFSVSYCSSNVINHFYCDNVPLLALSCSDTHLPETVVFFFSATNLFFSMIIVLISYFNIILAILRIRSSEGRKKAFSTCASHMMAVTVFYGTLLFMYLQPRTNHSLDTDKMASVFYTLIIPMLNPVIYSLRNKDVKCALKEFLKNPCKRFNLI
In short: as §1

UniProt Q7TRA1 = biological target: T2, UniProt Q7TRA1
T2 sequence (whole entry): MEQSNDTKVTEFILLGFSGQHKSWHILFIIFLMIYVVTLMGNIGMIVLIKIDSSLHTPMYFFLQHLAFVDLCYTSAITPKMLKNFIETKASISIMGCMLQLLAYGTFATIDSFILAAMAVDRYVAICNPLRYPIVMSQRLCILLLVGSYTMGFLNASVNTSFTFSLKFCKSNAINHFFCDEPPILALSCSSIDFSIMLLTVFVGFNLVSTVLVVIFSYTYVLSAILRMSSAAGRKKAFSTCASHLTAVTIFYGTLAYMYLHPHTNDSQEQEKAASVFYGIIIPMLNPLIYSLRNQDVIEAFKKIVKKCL
In short: as §1

UniProt Q7TRA2 = biological target: T3, UniProt Q7TRA2
T3 sequence (whole entry): T2 sequence (whole entry) with S18A, I86T, I94F, M95I, S112C, V208L, T219I, V221I, V305A
In short: as §1

UniProt Q7TRA3 = biological target: T4, UniProt Q7TRA3
T4 sequence (whole entry): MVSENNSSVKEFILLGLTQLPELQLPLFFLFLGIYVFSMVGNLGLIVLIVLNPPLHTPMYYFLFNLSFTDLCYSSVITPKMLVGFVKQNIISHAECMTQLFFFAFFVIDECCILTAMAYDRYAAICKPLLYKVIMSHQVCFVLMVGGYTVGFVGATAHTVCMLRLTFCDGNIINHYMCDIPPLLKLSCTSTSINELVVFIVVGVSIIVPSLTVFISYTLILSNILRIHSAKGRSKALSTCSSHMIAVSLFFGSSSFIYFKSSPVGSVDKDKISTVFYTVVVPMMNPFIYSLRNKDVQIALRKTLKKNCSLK
In short: as §1

UniProt Q7TRB8 = biological target: UniProt Q7TRB8
Sequence of UniProt Q7TRB8 (Q7TRB8 as listed by the source): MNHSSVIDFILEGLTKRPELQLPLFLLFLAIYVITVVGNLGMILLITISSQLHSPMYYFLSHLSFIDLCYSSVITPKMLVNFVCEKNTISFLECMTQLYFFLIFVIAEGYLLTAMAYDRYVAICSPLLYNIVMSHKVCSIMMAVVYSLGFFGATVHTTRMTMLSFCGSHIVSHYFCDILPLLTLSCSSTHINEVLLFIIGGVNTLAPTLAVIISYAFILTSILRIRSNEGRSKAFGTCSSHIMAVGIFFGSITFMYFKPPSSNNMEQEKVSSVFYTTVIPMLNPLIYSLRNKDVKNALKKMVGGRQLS
In short: as §1

UniProt Q7TRE4 = biological target: T5, UniProt Q7TRE4
T5 sequence (whole entry): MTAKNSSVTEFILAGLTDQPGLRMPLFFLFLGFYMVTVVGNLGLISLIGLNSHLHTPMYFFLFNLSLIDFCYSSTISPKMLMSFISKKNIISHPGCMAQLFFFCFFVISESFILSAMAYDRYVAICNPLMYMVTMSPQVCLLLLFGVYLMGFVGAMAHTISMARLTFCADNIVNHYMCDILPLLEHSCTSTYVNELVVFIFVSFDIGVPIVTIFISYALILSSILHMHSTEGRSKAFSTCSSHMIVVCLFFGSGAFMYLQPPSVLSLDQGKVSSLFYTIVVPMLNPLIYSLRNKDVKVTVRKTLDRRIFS
In short: as §1

UniProt Q7TRW1 = biological target: T6, UniProt Q7TRW1
T6 sequence (whole entry): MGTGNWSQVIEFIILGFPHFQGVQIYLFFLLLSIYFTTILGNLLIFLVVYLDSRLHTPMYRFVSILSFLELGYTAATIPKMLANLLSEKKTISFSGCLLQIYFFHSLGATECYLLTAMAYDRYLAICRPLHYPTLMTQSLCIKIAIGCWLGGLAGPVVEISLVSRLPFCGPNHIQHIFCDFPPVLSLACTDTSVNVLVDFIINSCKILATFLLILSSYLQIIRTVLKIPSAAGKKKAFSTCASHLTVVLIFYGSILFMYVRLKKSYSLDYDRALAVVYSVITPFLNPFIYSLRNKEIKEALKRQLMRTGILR
In short: as §1

UniProt Q7TS17 = biological target: UniProt Q7TS17
Sequence of UniProt Q7TS17 (Q7TS17 as listed by the source): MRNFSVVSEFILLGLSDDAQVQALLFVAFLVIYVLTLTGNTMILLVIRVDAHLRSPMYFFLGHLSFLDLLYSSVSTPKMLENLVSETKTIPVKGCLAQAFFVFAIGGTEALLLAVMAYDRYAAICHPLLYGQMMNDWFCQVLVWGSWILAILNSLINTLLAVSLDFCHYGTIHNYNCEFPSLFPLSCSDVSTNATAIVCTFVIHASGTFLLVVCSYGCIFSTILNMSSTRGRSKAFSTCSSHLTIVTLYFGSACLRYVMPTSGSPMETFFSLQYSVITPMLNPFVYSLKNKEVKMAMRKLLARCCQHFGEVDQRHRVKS
In short: as §1

UniProt Q7TS37 = biological target: UniProt Q7TS37
Sequence of UniProt Q7TS37 (Q7TS37 as listed by the source): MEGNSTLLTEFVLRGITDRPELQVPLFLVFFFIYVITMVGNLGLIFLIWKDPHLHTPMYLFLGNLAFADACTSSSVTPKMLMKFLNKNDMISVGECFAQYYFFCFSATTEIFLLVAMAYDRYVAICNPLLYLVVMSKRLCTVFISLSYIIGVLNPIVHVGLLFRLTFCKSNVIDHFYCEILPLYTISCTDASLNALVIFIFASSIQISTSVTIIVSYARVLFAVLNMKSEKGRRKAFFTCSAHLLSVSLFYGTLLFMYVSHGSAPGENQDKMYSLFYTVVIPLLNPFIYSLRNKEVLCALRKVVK
In short: as §1

UniProt Q7TS40 = biological target: UniProt Q7TS40
Sequence of UniProt Q7TS40 (Q7TS40 as listed by the source): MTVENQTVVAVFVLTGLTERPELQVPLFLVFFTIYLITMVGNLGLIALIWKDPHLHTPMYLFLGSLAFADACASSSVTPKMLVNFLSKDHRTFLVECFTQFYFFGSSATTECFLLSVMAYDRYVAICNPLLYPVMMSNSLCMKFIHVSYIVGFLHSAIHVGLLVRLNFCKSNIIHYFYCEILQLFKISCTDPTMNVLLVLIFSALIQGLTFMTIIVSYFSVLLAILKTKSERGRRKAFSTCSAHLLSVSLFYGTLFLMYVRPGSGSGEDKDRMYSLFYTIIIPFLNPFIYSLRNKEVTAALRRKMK
In short: as §1

UniProt Q8VEU7 = biological target: T7, UniProt Q8VEU7
T7 sequence (whole entry): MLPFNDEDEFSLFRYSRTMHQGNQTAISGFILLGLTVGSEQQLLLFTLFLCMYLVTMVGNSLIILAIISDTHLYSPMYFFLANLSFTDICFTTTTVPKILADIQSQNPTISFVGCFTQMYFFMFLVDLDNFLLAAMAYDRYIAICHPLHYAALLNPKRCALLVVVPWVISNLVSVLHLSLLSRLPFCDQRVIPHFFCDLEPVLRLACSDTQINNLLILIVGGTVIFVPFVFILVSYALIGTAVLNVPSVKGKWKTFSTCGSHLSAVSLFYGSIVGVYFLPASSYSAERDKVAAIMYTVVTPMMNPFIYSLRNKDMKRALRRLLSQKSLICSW
In short: as §1

UniProt Q8VF05 = biological target: T8, UniProt Q8VF05
T8 sequence (whole entry): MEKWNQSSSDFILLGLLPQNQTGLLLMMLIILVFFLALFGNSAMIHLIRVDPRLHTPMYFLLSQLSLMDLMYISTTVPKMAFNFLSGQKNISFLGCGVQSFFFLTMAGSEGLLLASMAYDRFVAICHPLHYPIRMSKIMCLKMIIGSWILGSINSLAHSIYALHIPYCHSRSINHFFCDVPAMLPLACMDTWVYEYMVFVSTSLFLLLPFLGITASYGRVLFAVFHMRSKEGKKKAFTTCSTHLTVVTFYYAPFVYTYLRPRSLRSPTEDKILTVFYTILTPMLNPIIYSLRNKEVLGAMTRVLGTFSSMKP
In short: as §1

UniProt Q7TR79 = biological target: T9, UniProt Q7TR79
T9 sequence (whole entry): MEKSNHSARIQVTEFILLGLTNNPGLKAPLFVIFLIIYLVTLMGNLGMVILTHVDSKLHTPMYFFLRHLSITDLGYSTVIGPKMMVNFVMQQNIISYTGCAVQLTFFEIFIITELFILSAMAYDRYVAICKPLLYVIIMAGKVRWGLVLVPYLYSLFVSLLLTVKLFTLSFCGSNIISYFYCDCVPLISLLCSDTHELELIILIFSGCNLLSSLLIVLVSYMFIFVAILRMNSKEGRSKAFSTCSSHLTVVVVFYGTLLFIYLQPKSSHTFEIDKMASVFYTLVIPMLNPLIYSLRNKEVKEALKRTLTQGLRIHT
In short: as §1

UniProt Q7TRX0 = biological target: T10, UniProt Q7TRX0
T10 sequence (whole entry): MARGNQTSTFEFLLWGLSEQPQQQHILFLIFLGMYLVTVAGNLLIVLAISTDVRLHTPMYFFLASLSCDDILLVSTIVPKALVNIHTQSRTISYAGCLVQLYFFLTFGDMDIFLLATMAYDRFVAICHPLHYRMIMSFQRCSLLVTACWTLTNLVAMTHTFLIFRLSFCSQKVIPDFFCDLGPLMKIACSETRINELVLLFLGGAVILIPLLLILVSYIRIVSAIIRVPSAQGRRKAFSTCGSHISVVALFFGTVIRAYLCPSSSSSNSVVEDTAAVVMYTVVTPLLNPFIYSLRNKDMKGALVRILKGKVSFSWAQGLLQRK
In short: as §1

UniProt Q7TRM0 = biological target: T11, UniProt Q7TRM0
T11 sequence (whole entry): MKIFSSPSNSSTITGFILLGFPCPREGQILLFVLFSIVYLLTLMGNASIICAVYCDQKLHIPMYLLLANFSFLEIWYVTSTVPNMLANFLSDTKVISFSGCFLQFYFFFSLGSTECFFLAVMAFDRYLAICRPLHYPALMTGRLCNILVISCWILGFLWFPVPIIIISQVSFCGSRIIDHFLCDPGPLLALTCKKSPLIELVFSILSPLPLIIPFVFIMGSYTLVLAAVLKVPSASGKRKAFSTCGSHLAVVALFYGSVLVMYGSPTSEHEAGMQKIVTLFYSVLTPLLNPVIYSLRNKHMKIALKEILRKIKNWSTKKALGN
In short: as §1

UniProt Q7TRN9 = biological target: T12, UniProt Q7TRN9
T12 sequence (whole entry): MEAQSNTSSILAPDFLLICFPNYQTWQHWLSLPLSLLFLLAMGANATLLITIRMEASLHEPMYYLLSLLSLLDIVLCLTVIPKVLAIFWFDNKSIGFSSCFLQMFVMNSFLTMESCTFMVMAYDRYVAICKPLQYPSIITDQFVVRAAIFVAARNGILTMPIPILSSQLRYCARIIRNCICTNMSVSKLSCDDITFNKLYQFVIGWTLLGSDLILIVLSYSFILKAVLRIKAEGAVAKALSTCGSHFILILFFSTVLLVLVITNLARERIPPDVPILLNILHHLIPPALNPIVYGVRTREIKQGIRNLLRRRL
In short: as §1

UniProt Q7TRR8 = biological target: T13, UniProt Q7TRR8
T13 sequence (whole entry): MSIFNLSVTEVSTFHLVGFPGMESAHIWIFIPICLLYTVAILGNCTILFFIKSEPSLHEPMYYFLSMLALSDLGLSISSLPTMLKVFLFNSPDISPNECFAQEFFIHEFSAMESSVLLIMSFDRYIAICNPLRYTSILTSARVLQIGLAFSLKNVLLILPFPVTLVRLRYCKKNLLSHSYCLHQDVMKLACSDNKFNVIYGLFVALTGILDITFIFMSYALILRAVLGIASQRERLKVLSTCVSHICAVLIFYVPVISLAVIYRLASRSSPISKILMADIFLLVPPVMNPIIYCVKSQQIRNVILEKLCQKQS
In short: as §1

Measured: odorant receptor agonist call

O=c1ccc2ccccc2o1
inactive: UniProt Q7TRA1 | UniProt Q7TRA2 | UniProt Q7TRW1 | UniProt Q7TS40 | UniProt Q8VEU7 | UniProt Q8VF05
active: UniProt Q7TR71 | UniProt Q7TR75 | UniProt Q7TRA3 | UniProt Q7TRB8 | UniProt Q7TRE4 | UniProt Q7TS17 | UniProt Q7TS37

CCCCCCCC(C)=O
inactive: UniProt Q7TR71 | UniProt Q7TR79 | UniProt Q7TRA3 | UniProt Q7TRE4 | UniProt Q7TRW1 | UniProt Q7TRX0 | UniProt Q8VEU7 | UniProt Q8VF05

CCCCCCCCS
inactive: UniProt Q7TR71 | UniProt Q7TR79 | UniProt Q7TRA3 | UniProt Q7TRE4 | UniProt Q7TRW1 | UniProt Q7TRX0 | UniProt Q8VEU7 | UniProt Q8VF05

CCCCCCCCO
active: UniProt Q7TRN9
not listed: UniProt Q7TR75 | UniProt Q7TRA1 | UniProt Q7TRA2 | UniProt Q7TRB8 | UniProt Q7TS17 | UniProt Q7TS37 | UniProt Q7TS40
inactive: all other assays above

CCCCCCCCCS
inactive: UniProt Q7TR71 | UniProt Q7TR79 | UniProt Q7TRA3 | UniProt Q7TRE4 | UniProt Q7TRW1 | UniProt Q7TRX0 | UniProt Q8VEU7 | UniProt Q8VF05

C=C(C)C1CCC(C)C(=O)C1 (stereo unspecified)
active: UniProt Q8VF05
inactive: UniProt Q7TR71 | UniProt Q7TR79 | UniProt Q7TRA3 | UniProt Q7TRE4 | UniProt Q7TRW1 | UniProt Q7TRX0 | UniProt Q8VEU7
